Experimental data taken from ChEMBL document CHEMBL4433216, “Discovery of Stereospecific PARP-1 Inhibitor Isoindolinone NMS-P515” (ACS Med Chem Lett, 2019).
In brackets after ≈: the same amount, converted by molar mass.

Experiments:
[1] = biological target: T1, Poly [ADP-ribose] polymerase 1 (Homo sapiens, UniProt P09874); experiment: Displacement of fluorescent probe from human recombinant full length His-tagged PARP1 by fluorescent polarization assay
[2] = biological target: T1, Poly [ADP-ribose] polymerase 1; experiment: Binding affinity to human recombinant His/GST-tagged PARP1 catalytic domain (655-end residues) by surface plasma resonance method
[3] = biological target: T1, Poly [ADP-ribose] polymerase 1; experiment: Inhibition of PARP1 in human HeLa cells assessed as reduction in H2O2-induced PAR formation incubated for 30 mins followed by H2O2 addition for 15 mins by immunocytochemistry analysis; type: cell-based
CAPAN-1 [4] = experiment: Antitumor activity against human Capan1 cells xenografted in Balb athymic Nu/Nu mouse assessed as maximal tumor growth inhibition at 62.5 mg/kg, iv qd for 5 days; type: functional; details: CAPAN-1, iv, 120 h, read-out: TGI
Summary of the method: (§1)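 Capan-1 pancreatic xenograft. Temozolomide was given alone at 62.5 mg/kg iv once daily for 5 days. Maximal tumor growth inhibition and maximum body weight loss were recorded.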

[5] = Toxicity in human Capan1 cells xenografted Balb athymic Nu/Nu mouse assessed as maximum weight loss at 62.5 mg/kg, iv qd for 5 days; type: organism-based; details: in vivo, 120 h; summary of the method: as §1
[6] = biological target: Poly [ADP-ribose] polymerase 2 (Homo sapiens, UniProt Q9UGN5); experiment: Displacement of fluorescent probe from human recombinant full length His-tagged PARP2 by fluorescent polarization assay
Summary of the method: (§2)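 Fluorescence polarization displacement assay measuring probe displacement from each ARTD enzyme. Results expressed as K_D.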

[7] = biological target: T2, Protein mono-ADP-ribosyltransferase PARP3 (Homo sapiens, UniProt Q9Y6F1); experiment: Displacement of fluorescent probe from human recombinant His/GST-tagged PARP3 by fluorescent polarization assay; summary of the method: as §2
T2 sequence (Q9Y6F1 whole entry): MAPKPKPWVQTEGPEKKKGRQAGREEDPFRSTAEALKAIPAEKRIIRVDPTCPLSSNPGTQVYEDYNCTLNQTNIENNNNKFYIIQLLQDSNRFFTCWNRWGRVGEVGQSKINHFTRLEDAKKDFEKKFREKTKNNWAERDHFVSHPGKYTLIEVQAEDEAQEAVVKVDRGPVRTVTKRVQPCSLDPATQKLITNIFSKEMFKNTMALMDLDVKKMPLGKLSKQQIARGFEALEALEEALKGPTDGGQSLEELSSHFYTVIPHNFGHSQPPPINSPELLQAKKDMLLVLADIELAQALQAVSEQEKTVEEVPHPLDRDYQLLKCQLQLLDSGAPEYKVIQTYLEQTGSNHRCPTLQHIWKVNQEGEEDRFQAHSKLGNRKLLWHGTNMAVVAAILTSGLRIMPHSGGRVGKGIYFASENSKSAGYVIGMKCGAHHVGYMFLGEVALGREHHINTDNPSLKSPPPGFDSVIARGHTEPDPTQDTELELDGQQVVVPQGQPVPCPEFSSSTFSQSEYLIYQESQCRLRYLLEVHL

[8] = biological target: T3, Poly [ADP-ribose] polymerase tankyrase-1 (Homo sapiens, UniProt O95271); experiment: Displacement of fluorescent probe from human recombinant His-tagged TNKS1 catalytic domain (1091-1325 residues) by fluorescent polarization assay; summary of the method: as §2
T3 sequence (O95271 whole entry): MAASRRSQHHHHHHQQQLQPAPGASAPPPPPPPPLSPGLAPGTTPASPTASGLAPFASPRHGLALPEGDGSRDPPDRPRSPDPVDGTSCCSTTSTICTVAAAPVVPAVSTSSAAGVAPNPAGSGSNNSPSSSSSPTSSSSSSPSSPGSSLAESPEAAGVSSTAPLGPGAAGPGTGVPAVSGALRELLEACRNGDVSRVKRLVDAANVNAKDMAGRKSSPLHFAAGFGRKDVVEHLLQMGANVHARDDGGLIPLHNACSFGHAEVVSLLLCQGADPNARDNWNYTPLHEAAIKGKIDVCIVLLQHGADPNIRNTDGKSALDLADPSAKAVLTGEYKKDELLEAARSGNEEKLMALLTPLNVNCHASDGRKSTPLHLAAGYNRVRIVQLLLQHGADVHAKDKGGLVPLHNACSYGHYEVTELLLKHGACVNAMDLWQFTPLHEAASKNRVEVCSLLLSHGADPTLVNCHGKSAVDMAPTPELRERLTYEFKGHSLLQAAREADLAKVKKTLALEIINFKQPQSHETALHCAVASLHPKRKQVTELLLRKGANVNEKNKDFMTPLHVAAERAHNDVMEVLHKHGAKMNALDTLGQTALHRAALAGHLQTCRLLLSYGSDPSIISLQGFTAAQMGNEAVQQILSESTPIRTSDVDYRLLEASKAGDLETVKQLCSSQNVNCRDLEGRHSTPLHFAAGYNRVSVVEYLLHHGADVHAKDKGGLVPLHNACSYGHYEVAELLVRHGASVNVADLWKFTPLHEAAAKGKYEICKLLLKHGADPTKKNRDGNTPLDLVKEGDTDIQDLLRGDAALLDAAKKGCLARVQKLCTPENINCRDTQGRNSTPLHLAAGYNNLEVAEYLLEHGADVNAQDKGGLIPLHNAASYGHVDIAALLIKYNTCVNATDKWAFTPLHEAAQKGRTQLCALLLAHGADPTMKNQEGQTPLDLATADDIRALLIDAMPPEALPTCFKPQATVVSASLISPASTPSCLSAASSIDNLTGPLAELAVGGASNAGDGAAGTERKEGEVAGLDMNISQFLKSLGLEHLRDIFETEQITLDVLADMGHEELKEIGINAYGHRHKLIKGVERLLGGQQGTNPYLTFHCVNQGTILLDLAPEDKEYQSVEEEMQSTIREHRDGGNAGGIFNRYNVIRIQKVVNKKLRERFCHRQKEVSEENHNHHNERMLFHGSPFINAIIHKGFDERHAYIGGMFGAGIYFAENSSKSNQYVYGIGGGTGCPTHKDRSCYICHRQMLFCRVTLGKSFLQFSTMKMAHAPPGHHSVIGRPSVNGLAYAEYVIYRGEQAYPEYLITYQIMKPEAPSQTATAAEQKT

[9] = Cmax in Balb Nu/Nu mouse at 5 mg/kg, iv measured upto 24 hrs by HPLC-MS-MS analysis; type: ADME, organism-based; set-up: dose 5 mg/kg, route intravenous; details: in vivo
[10] = AUC (0 to infinity) in Balb Nu/Nu mouse at 5 mg/kg, iv measured upto 24 hrs by HPLC-MS-MS analysis; type: ADME, organism-based; set-up: dose 5 mg/kg, time infinity, route intravenous; details: in vivo
[11] = Half life in Balb Nu/Nu mouse at 5 mg/kg, iv measured upto 24 hrs by HPLC-MS-MS analysis; type: ADME, organism-based; details: in vivo
[12] = Cmax in Balb Nu/Nu mouse at 10 mg/kg, po measured upto 24 hrs by HPLC-MS-MS analysis; type: ADME, organism-based; set-up: dose 10 mg/kg, route oral; details: in vivo
[13] = AUC (0 to infinity) in Balb Nu/Nu mouse at 10 mg/kg, po measured upto 24 hrs by HPLC-MS-MS analysis; type: ADME, organism-based; set-up: dose 10 mg/kg, route oral, time infinity; details: in vivo
[14] = Half life in Balb Nu/Nu mouse at 10 mg/kg, po measured upto 24 hrs by HPLC-MS-MS analysis; type: ADME, organism-based; details: in vivo
[15] = Oral bioavailability in Balb Nu/Nu mouse at 10 mg/kg measured upto 24 hrs by HPLC-MS-MS analysis; type: ADME, organism-based; details: in vivo
Summary of the method: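 Oral PK in Harlan Nu/Nu mice, n = 3 per study, dosed per os at 10 mg/kg as a 0.5% methocel suspension. Bioavailability derived from oral versus iv exposure (AUC∞), with iv dosing in the same mouse strain.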

[16] = Solubility in pH 7 ammonium acetate buffer by LC-MS/MS analysis; type: physicochemical
[17] = Permeability of the compound in pH 7.4 HBSS at 10 uM incubated for 4 hrs by LC-MS/MS based PAMPA method; type: ADME; details: read-out: permeability
[18] = Permeability of the compound in pH 7.4 HBSS buffer assessed as percentage remained in membrane at 10 uM incubated for 4 hrs by LC-MS/MS based PAMPA method; type: ADME; details: pH 7.4, 4 h
Cytochrome P450 2D6 = Cytochrome P450 2D6 (Homo sapiens, UniProt P10635); experiment: Inhibition of CYP2D6 (unknown origin); type: ADME
Summary of the method: (§3)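 Screen of eight P450 cytochrome isoforms, with IC50 determined for each isoform.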

Cytochrome P450 2B6 = biological target: T4, Cytochrome P450 2B6 (Homo sapiens, UniProt P20813); experiment: Inhibition of CYP2B6 (unknown origin); type: ADME; summary of the method: as §3
T4 sequence (P20813 whole entry): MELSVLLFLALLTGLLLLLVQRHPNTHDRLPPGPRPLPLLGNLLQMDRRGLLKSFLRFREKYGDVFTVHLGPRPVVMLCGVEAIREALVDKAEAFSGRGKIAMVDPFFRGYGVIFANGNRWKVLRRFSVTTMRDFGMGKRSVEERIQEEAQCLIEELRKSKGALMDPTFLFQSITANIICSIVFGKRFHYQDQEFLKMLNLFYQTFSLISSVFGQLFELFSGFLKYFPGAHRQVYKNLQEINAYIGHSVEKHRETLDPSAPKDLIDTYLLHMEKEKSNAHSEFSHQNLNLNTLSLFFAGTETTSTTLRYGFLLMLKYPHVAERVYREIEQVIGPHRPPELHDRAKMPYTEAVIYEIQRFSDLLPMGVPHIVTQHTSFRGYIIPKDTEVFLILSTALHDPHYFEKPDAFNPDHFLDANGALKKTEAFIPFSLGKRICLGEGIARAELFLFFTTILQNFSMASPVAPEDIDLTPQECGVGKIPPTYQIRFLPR

in vivo = details: Balb Nu/Nu, mouse, iv, 5 mg/kg
in vitro [19] = details: mouse, plasma
in vitro [20] = experiment: in vitro; set-up: dose or concentration left out as unconfirmed; details: human, liver microsomes
in vitro [21] = experiment: in vitro; set-up: dose or concentration left out as unconfirmed; details: rat, hepatocytes
[22] = Cmax in Balb Nu/Nu mouse at 10 mg/kg, iv measured upto 24 hrs by HPLC-MS-MS analysis; type: ADME, organism-based; set-up: dose 10 mg/kg, route intravenous; details: in vivo
[23] = AUC (0 to infinity) in Balb Nu/Nu mouse at 10 mg/kg, iv measured upto 24 hrs by HPLC-MS-MS analysis; type: ADME, organism-based; set-up: dose 10 mg/kg, time infinity, route intravenous; details: in vivo
[24] = Half life in Balb Nu/Nu mouse at 10 mg/kg, iv measured upto 24 hrs by HPLC-MS-MS analysis; type: ADME, organism-based; details: in vivo
[25] = Toxicity in human Capan1 cells xenografted Balb athymic Nu/Nu mouse assessed as maximum weight loss at 80 mg/kg, po qd administered for 12 days; type: organism-based; details: in vivo, 288 h
Summary of the method: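 BRCA-2 mutated Capan-1 pancreatic xenograft. The PARP-1 inhibitor was given orally as a methocel suspension at 80 mg/kg once daily for 12 days. Read-outs were maximal tumor growth inhibition and maximum body weight loss.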

CAPAN-1 [26] = experiment: animal or person; details: Mus musculus, CAPAN-1, po, 288 h, read-out: GI
[27] = Toxicity in human Capan1 cells xenografted Balb athymic Nu/Nu mouse assessed as maximum body weight loss at 80 mg/kg, po qd administered for 12 days co-treated with 62.5 mg/kg, iv qd temozolomide for 5 days starting from day 3; details: in vivo

T1 sequence (P09874 whole entry, the tested form may be a part): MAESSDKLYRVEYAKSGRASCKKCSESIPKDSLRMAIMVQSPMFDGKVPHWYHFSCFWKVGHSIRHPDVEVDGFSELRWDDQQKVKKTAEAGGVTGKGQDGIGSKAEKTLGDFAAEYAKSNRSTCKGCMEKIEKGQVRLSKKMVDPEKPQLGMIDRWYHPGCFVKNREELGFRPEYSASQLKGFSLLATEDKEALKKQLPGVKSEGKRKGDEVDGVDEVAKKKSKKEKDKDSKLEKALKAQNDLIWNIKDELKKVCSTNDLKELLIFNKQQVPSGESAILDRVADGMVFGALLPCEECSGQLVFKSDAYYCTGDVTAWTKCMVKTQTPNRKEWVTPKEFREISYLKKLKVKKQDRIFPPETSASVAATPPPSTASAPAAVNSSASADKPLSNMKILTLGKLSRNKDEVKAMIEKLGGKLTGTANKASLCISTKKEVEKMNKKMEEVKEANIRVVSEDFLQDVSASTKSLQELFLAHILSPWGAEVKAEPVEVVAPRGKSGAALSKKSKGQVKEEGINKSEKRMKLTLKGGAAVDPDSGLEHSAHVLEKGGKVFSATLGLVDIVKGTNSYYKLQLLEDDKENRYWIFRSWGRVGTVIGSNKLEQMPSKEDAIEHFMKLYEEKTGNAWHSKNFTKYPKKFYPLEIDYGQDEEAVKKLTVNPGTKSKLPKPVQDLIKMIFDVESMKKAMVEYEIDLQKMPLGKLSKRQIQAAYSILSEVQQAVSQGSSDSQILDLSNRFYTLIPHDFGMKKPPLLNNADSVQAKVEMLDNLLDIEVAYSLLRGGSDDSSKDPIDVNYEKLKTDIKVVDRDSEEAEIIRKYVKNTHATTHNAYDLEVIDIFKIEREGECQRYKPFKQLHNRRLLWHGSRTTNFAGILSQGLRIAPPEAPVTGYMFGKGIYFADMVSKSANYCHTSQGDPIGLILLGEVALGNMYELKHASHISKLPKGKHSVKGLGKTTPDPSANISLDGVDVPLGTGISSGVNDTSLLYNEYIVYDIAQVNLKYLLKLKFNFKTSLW
Poly [ADP-ribose] polymerase 2, sequence (Q9UGN5 whole entry): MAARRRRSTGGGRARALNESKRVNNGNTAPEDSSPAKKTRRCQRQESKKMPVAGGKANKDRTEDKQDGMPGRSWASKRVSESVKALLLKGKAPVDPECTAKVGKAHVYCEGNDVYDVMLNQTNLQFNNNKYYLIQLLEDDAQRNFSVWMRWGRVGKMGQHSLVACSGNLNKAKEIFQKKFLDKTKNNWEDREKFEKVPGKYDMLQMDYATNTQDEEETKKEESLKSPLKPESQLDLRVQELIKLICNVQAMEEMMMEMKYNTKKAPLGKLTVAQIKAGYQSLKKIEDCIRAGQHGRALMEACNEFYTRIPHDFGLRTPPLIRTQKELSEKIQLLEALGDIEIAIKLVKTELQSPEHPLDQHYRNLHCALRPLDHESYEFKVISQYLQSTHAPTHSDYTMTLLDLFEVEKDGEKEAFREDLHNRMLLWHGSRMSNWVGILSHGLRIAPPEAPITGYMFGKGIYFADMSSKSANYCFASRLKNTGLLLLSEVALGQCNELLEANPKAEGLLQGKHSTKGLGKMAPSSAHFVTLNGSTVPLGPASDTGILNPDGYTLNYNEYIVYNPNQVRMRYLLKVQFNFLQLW
Cytochrome P450 2D6, sequence (P10635 whole entry, canonical isoform): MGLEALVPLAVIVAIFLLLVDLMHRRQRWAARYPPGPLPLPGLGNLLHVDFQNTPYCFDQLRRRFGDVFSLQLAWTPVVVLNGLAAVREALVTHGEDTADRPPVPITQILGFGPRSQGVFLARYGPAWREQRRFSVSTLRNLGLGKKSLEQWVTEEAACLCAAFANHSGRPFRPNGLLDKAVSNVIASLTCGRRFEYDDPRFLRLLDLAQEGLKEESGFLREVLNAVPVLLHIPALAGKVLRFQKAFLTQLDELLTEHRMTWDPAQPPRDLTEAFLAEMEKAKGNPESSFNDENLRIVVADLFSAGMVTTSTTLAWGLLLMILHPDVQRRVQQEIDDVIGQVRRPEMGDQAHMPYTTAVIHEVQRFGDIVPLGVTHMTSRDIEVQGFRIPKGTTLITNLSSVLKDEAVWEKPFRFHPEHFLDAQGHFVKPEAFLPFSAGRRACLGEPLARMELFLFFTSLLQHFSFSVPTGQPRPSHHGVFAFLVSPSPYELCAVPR

Compound | Kd [1] [nM] | Kd [2] [nM] | IC50 [3] [nM] | Kd [6] [nM] | Kd [7] [nM] | Kd [8] [nM] | Cmax [12] [nM] | AUC(0-inf) [13] [µM·h] | half-life [14] [h] | bioavailability [15] [%] | solubility [16] [µM] | Papp at 4 h, 10 µM [17] [×10⁻⁶ cm/s] | permeability [18] [%] | IC50 (Cytochrome P450 2D6) [nM] | IC50 (Cytochrome P450 2B6) [nM] | fraction unbound (in vitro [19]) | CLint scaled at 0.5 h (in vitro [20]) [mL/min/kg] | CLint scaled at 1.5 h (in vitro [21]) [mL/min/kg] | other results
C[C@@H]1c2cccc(C(N)=O)c2C(=O)N1C1CCN(C2CCCCC2)CC1 | 1320 | 1760 | 162 |  |  |  |  |  |  |  |  |  |  |  |  |  |  |  | 
Cn1nnc2c(C(N)=O)ncn2c1=O [TEMOZOLOMIDE] |  |  |  |  |  |  |  |  |  |  |  |  |  |  |  |  |  |  | inhibition in vivo at 62.5 mg/kg (CAPAN-1 [4]): 46%; Activity [5]: 8%
CC1c2cc(F)cc(C(N)=O)c2C(=O)N1C1CCN(C2CCCCC2)CC1 (racemic) |  |  | 640 |  |  |  |  |  |  |  |  |  |  |  |  |  |  |  | 
CC1c2cccc(C(N)=O)c2C(=O)N1C1CCN(C2CCCCC2)CC1 (racemic) | < 30 |  | 50 | > 10000 | > 10000 | > 10000 | 2500 | 13.5 | 3.1 | 100 | 140 (≈ 49.8 µg/mL) | 39.4 | 8 | 600 | 4900 | 0.05 | 5 | 5 | Cmax [9]: 2500 nM; AUC(0-inf) [10]: 6.3 µM·h; half-life [11]: 1.8 h; Vd at 24 h (in vivo): 3.6 L/kg
C[C@H]1c2cccc(C(N)=O)c2C(=O)N1C1CCN(C2CCCCC2)CC1 | < 30 | 16 | 27 | > 10000 | > 10000 | > 10000 | 1400 | 4.9 | 2.6 | 78.3 | > 225 | 27.3 | 0 | > 31000 | > 31000 | 0.13 | 5 | 5 | Cmax [22]: 4900 nM; AUC(0-inf) [23]: 8.2 µM·h; half-life [24]: 2.1 h; Activity [25]: 6%; inhibition in vivo at 80 mg/kg (CAPAN-1 [26]): 48%; Activity [27]: 17%
